Compound activity: PubChem, several laboratories
Sampled rows, rich in hits. Any-hit rate of the full collection: about 2%.
CCR6 antag: blocks CCL20-driven beta-arrestin recruitment at human CCR6; CHO-K1 CCR6 PathHunter beta-arrestin, luminescence, CCL20-stimulated; 0.49% of 340,000 active; P51684; inhibition, % at 20 µM;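 active means compounds whose inhibition of the agonist-driven luminescence signal at 20 µM reaches about 50%, limit read from the data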;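 further: cells stimulated with CCL20 at 14 nM final; plate controls were DMSO with CCL20 for no effect and DMSO without agonist for full effect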
APJ antagonist: blocks the human apelin receptor APJ | 0.32% of 330,000 active | P35414 | CHO-K1 APJ beta-arrestin complementation, luminescence | inhibition, % at 20 µM;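 active means inhibition above about 40% at 20 µM, limit read from the data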;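 further: cells challenged with 10 nM apelin-13 agonist together with compound; plate controls were apelin-13 plus DMSO wells for no effect and DMSO wells lacking apelin-13 for full effect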
EBI2 block: EBI2 (human) antagonism. 0.81% of 360,000 active. inhibition, % at 5 µM. EBI2 beta-arrestin recruitment, luminescence, 7a,25-OHC stimulated. P32249; in the data active means inhibition above about 38%;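 further: enzyme fragment complementation signal reports receptor beta-arrestin coupling in cells; 0% = agonist plus DMSO wells and 100% = wells without agonist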
CXCR6 inh: blocks human CXCR6 beta-arrestin recruitment; AID 602244; CHO-K1 PathHunter CXCR6 beta-arrestin, luminescence; 0.36% of 360,000 active; inhibition, % at 20 µM; in the data active means inhibition above about 34%, passing the limit was not always enough;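 further: antagonist mode with CXCL16 agonist at 10 nM final; 0% = 10 nM CXCL16 with DMSO and 100% = unstimulated wells without agonist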
Target sequence (O00574 whole entry, looked up): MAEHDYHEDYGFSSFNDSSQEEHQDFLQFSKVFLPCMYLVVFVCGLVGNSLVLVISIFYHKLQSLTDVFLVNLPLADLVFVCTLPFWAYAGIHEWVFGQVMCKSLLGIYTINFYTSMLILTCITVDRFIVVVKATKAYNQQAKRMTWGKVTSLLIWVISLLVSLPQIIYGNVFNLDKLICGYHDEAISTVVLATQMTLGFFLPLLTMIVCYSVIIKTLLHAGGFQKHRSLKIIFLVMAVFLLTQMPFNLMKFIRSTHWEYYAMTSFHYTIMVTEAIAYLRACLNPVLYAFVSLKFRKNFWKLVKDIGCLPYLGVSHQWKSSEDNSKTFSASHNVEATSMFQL
APJ agonist: APJ receptor agonism. P35414. CHO-K1 APJ PathHunter beta-arrestin, luminescence; 0% DMSO wells, 100% apelin. activation, % at 20 µM. 0.11% of 330,000 active;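 active means activation more than six SD over the plate average, tested at 20 µM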;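 further: 0% = DMSO alone and 100% = apelin-13 at 10 nM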
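Material: CHO-K1 APJ beta-arrestin complementation cell line; Input: cell density 1000 per well; Incubation: compound stimulation 90 min at 25 °C, detection 60 min; Signal: luminescence from split beta-galactosidase complementation, Galacton Star/Emerald II substrate; Controls: DMSO-only wells as negative, 10 nM Apelin-13 as positive control.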
GAA850 FXN act: frataxin GAA850 promoter activation; activation, % at 6 µM; AID 540364; HEK293 lucGAA850 FXN promoter luciferase reporter, 24 h; percent of 10 µM SAHA response; 0.56% of 360,000 active;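 active means activation above the average of all compounds screened plus 3 SD, cutoff fixed separately per campaign, cut at about 7.5% in these data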;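 further: 0% = DMSO wells and 100% = 10 µM SAHA wells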
APJ antag confirm: confirmation of human APJ apelin receptor antagonists; APJ beta-arrestin recruitment, luminescence, antagonist mode; inhibition, % at 20 µM; shares compounds with APJ antagonist; AID 2766; 66% of 950 active; in the data active means inhibition above about 50%
* marks the source's active call; other numbers are inactive results; · = not tested or not shown.

SMILES	CCR6 antag	APJ antagonist	EBI2 block	CXCR6 inh	APJ agonist	GAA850 FXN act	APJ antag confirm
CCN(CC)c1ccc(C(=O)NC(=S)Nc2cc(S(=O)(=O)N3CCOCC3)ccc2-n2cncn2)cc1	34	41*	10	9	-7	1	82*
COc1cc(NC(=O)CCc2c(C)noc2C)c(Cl)cc1C(=O)O	-6	-11	-6	-2	-4	0	·
CCOC(=O)c1ccc(NC(=O)c2nc(SC)ncc2Cl)cc1	21	13	-10	4	-5	2	·
Cc1nc(C(F)(F)F)ccc1C(=O)N1CCC1(C)C(=O)NCc1ccc(Cl)cc1 (centres undefined)	·	·	-12	-4	·	0	·
C=CCN1C(=O)/C(=C/C=C2/N(CC)c3ccc(S(=O)(=O)N(C)C)cc3N2CC)SC1=S	64*	52*	25	37	-7	1	107*
O=C1NC(=S)N/C1=C/c1cccc([N+](=O)[O-])c1O	46	43*	6	44*	-11	1	79*
O=C(NNc1cc(Br)c(O)c(Br)c1)c1ccccc1	87*	96*	38	59*	-14	1	137*
CS(=O)(=O)Nc1ccc(S(=O)(=O)NC2CCCCC2)cc1	4	46*	-4	-7	-3	1	28
COc1ccc2cc3cc(C(=O)N4CCCCCC4)oc3nc2c1	14	13	10	5	-5	1	·
N/C(Cc1ccc(Cl)cc1)=N\OC(=O)CCc1ccccc1	·	·	4	-14	·	1	·
CCN(CC)C(=O)c1[nH]cnc1C(=O)Nc1ccc(Cl)cc1	4	8	0	4	-2	3	·
Cc1cccc(C)c1Nc1cn[nH]c1	·	·	-4	-9	·	·	·
CCOc1ccc(OCC(=O)Nc2ccc(OC)cc2)cc1	6	11	-7	-7	2	0	·
COc1cc(OC)cc(C(=O)NNS(=O)(=O)c2ccc(F)cc2)c1	5	-16	0	-7	0	2	·
O=[N+]([O-])c1cccc(Cl)c1NCCNc1ncc(C(F)(F)F)cc1Cl	16	43*	2	5	-2	2	31
CN1C(=O)/C(=C/c2ccc(O)c([N+](=O)[O-])c2)N(C)C1=S	57*	46*	3	43*	-8	0	85*
COc1cc(C2C3=C(COC3=O)OC(C)(C)Oc3cc4c(cc32)OCO4)cc(OC)c1OC (centres undefined)	4	·	0	5	·	-2	·
O=C(OCc1c(-c2ccccc2)ncc2ccccc12)c1ccccc1C(F)(F)F	19	2	-4	6	-2	0	·
O=C1/C(=C\c2cccc(O)c2O)SC(=S)N1Cc1ccccc1	47	42*	5	35	-8	-3	68*
CCSc1nnc(NC(=O)c2ccccn2)s1	37	44*	8	24	-6	2	60*
CC(C)c1ccc(NC(=O)CN2C(=O)COc3ccc(S(=O)(=O)N4CCOCC4)cc32)cc1	-1	45*	-10	8	-4	-4	-13
Cc1ccc(N=C2C(=O)Nc3ccc(Br)cc32)cc1	54*	68*	17	36	-16	0	156*
O=C(O)Cc1cn(Cc2ccc(F)cc2)c2ccccc12	16	9	-6	14	-3	3	·
CCOc1cc(/C=C2\SC(=S)N(C(C(=O)O)c3ccccc3)C2=O)ccc1O (centres undefined)	50*	49*	1	48*	-8	-4	92*
COc1cc(/C=C2\SC(=S)N(NS(=O)(=O)c3ccccc3)C2=O)ccc1O	39	41*	-2	34	-5	1	73*
SMILES	CCR6 antag	APJ antagonist	EBI2 block	CXCR6 inh	APJ agonist	GAA850 FXN act	APJ antag confirm
CC1CCN(Cc2c(C(=O)N/N=C/c3cc(Br)ccc3O)nnn2-c2nonc2N)CC1	41	4	-3	5	-1	-8	·
Cc1cccc2c1NC(=O)C2=Nc1ccc(Cl)cc1	76*	63*	9	32	-14	2	94*
CCCN(CCC)c1nc(-c2ccccn2)nc2ccccc12	35	41*	-3	37	-10	-4	80*
O=C(c1ccc(Cl)cc1)C1CCN(C(=O)C2CC2)CC1	5	5	4	5	3	1	·
Nc1c(C(=O)NCc2ccco2)c2nc3ccccc3nc2n1CCc1ccc(F)cc1	-4	55*	3	6	-10	0	-12
C/C(=N\NC(=S)Nc1cccc(C)c1)c1ccccc1	53*	44*	26	33	-6	3	91*
O=C(Nc1nnc(SCc2ccc(F)cc2)s1)c1cnccn1	20	49*	-7	2	-4	1	60*
COC(=O)C1NN=C(C(=O)c2ccc(Cl)cc2)C1c1ccc(OC)cc1 (centres undefined)	58*	65*	12	27	-10	0	81*
Cc1c(C(=O)NCCNc2ncc(C(F)(F)F)cc2Cl)cccc1[N+](=O)[O-]	24	-5	10	0	-1	1	·
Cc1ccc(NCC(=O)c2ccccc2)cc1Cl	73*	94*	23	49*	-17	-2	101*
Cc1cccc2sc(N3CCN(C(=O)C4COc5ccccc5O4)CC3)nc12 (centres undefined)	-6	1	-11	-13	1	0	·
CNC(=O)COc1ccc(Cl)c2cccnc12	-5	9	-10	-5	-1	0	·
COc1ccc(C=NNc2nc3ccccc3s2)cc1	-16	·	-2	-4	·	0	·
O=C(CNC(=O)c1ccc(Br)o1)OCC(=O)c1cccc([N+](=O)[O-])c1	83*	62*	19	33	-10	0	62*
COc1ccccc1-c1cc(C(F)(F)F)nc(S(=O)(=O)CCCC(=O)NC(C)C)n1	14	5	-12	16	1	2	·
O=S(=O)(Cc1cc(Sc2ccc(Cl)cc2)nc(-c2ccccc2)n1)c1ccccc1	12	16	31	7	0	2	·
O=C(O)c1ccc(N=N/C(=N\Nc2ccc(C(=O)O)cc2)c2ccccc2)cc1	49	55*	17	25	-7	2	84*
CCCNC(=O)C1(C)CCCN(Cc2ccc(-c3ccccc3)cc2)C1 (centres undefined)	·	·	23	0	·	-1	·
CCOC(=O)C(=O)N(C)c1c(CC)nc2c(OCc3cccc(OC)c3)cccn12	·	·	-8	6	·	1	·
O=C(C[n+]1ccc(-c2cc(C(=O)Nc3cccc(C(F)(F)F)c3)c3ccccc3n2)cc1)c1cccc([N+](=O)[O-])c1	38	52*	-9	27	-5	-1	63*
